We go through one compound from ChEMBL document CHEMBL1143425, “Paradoxical growth effect of caspofungin observed on biofilms and planktonic cells of five different Candida species” (2007).

The test system of test [1] is Candida tropicalis. The test can be described thus: Effect on morphology in Candida tropicalis grown as planktonic cells assessed as inhibition of hyphae and pseudohyphae at 8 ug/ml after 48 hrs. Format: functional, organism-based. The procedure, abridged:
(§1)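 Clinical isolates were tested by CLSI M27-A2 broth microdilution with caspofungin dissolved in sterile water. After 48 h incubation, cells were taken from drug-containing and drug-free control wells. They were examined by light microscopy at ×400 for hyphae or pseudohyphae, rounding or clumping, and enlarged globose cells.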

In test [2] the test system is Candida parapsilosis. The test can be described thus: Antimicrobial activity against Candida parapsilosis BR-A29 grown as biofilm assessed as concentration producing paradoxical growth after 48 hrs by XTT reduction assay. The test is classed as functional. A digest of the protocol:
(§2)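 Clinical isolates were grown overnight (18 h, 35°C, 120 rpm) in RPMI 1640 with MOPS, pH 7.0, then washed and set to ~1 × 10^7 cells/ml. Cells attached for 1.5 h at 37°C, 75 rpm, then biofilms grew 24 h. Caspofungin was given as doubling dilutions of 2–1,024 μg/ml for 48 h at 35°C, 75 rpm. Read-out was XTT-menadione in PBS, 1 h at 35°C in the dark, A490, cell-free blank subtracted. MIC was a 50% drop in activity versus drug-free; PG was >50% of control above MIC. Run in duplicate.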

Test [3] relates to Candida albicans. The test can be described thus: Antimicrobial activity against Candida albicans BR-A1 grown as planktonic cell assessed as paradoxical growth after 48 hrs by XTT reduction assay. Format: functional, organism-based. The procedure, abridged:
(§3)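 Planktonic cells were tested by CLSI M27-A2 broth microdilution with caspofungin in water, incubated 48 h. XTT-menadione was added to each well, plates were held 1 h at 35°C in the dark and centrifuged, and supernatant absorbance was read at 490 nm. MIC was defined as 50% decrease in metabolic activity versus drug-free control. PG was defined as ≥20% of control activity at concentrations above MIC.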
(In general: Formazan colour is commonly taken as a measure of viable cells.)

Test [4] has as its system Candida albicans. The test can be described thus: Antimicrobial activity against Candida albicans BR-A1 grown as planktonic cell after 48 hrs by XTT reduction assay. The test is classed as functional. The procedure, abridged:
(§4)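 Planktonic broth microdilution followed CLSI M27-A2, with caspofungin dissolved in water. After 48 h, XTT-menadione was added to the wells and plates were kept 1 h at 35°C in the dark. Plates were then centrifuged and supernatant A490 was read. MIC was the lowest concentration giving a 50% decrease in metabolic activity versus drug-free control. Paradoxical growth was defined as ≥20% of control activity above the MIC.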

Test [5] concerns Candida metapsilosis. Briefly: Antimicrobial activity against Candida metapsilosis BR-A41 grown as planktonic cell assessed as paradoxical growth after 48 hrs by XTT reduction assay. Format: functional, organism-based. A digest of the protocol:
as §3

Test [6] concerns Candida orthopsilosis. Briefly: Antimicrobial activity against Candida orthopsilosis BR-A39 grown as planktonic cell assessed as paradoxical growth after 48 hrs by XTT reduction assay. Format: functional, organism-based. A digest of the protocol: as §3
Test [7] has as its system Candida albicans. Briefly: Antimicrobial activity against Candida albicans BR-A2 grown as biofilm after 48 hrs by XTT reduction assay. Format: functional. A digest of the protocol:
(§5)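 Isolates were grown on Sabouraud agar (30°C, 24 h), then overnight in RPMI 1640 with MOPS, pH 7.0, at 35°C with shaking. Cells were washed and set to ~1 × 10^7 cells/ml, attached 1.5 h at 37°C, and grown 24 h. Biofilms were then exposed to caspofungin in 10 twofold dilutions (2–1,024 μg/ml) for 48 h at 35°C with shaking. Read-out was XTT-menadione, 1 h, 35°C, dark, A490, cell-free blank subtracted. MIC was the 50% drop in activity versus drug-free control. Tested in duplicate.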

For test [8], the system named is Candida metapsilosis. The test can be described thus: Antimicrobial activity against Candida metapsilosis BR-A44 grown as biofilm after 48 hrs by XTT reduction assay. The note with it: Lodderomyces metapsilosis. Format: functional. A digest of the protocol:
(§6)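 Sabouraud-grown cells were shaken overnight (18 h, 120 rpm, 35°C) in RPMI 1640 with MOPS at pH 7.0, then washed and set at ~1 × 10^7 cells/ml. Attachment lasted 1.5 h at 37°C, and growth ran 24 h before challenge. Caspofungin was added in RPMI at 2–1,024 μg/ml (10 doublings) for 48 h at 35°C with shaking. XTT-menadione was read at 490 nm after 1 h at 35°C in the dark, with blank wells subtracted. MIC was taken as 50% reduction versus drug-free wells, and PG as >50% of control above MIC. Assays were run in duplicate.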

Test [9] concerns Candida orthopsilosis. Briefly: Antimicrobial activity against Candida orthopsilosis BR-A38 grown as planktonic cell assessed as concentration producing paradoxical growth after 48 hrs by XTT reduction assay. The test is classed as functional. A digest of the protocol: as §3
The subject of test [10] is Candida albicans. Briefly: Antimicrobial activity against Candida albicans BR-A4 grown as biofilm assessed as concentration producing paradoxical growth after 48 hrs by XTT reduction assay. The test is classed as functional. A digest of the protocol:
as §6

The subject of test [11] is Candida parapsilosis. The test can be described thus: Antimicrobial activity against Candida parapsilosis BR-A26 grown as planktonic cell after 48 hrs by XTT reduction assay. Format: functional. The note with it: Lodderomyces parapsilosis. A digest of the protocol: as §4
The test system of test [12] is Candida orthopsilosis. The test can be described thus: Antimicrobial activity against Candida orthopsilosis BR-A32 grown as planktonic cell assessed as paradoxical growth after 48 hrs by XTT reduction assay. The test is classed as functional, organism-based. A digest of the protocol: as §3
For test [13], the system named is Candida tropicalis. The test can be described thus: Effect on morphology in Candida tropicalis grown as biofilm assessed as rounding and clumping at 8 ug/ml after 48 hrs. The test is classed as functional, organism-based. A digest of the protocol: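 Overnight RPMI 1640 cultures (MOPS, pH 7.0) were washed and set to about 1 × 10^7 cells/ml, then attached to polystyrene wells for 1.5 h at 37°C at 75 rpm. After 24 h biofilm growth, wells were washed and given doubling caspofungin dilutions (2–1,024 μg/ml in RPMI) for 48 h at 35°C at 75 rpm. Biofilms were viewed in situ by inverted light microscopy at ×200 alongside drug-free wells.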

Test [14] relates to Candida tropicalis. The test can be described thus: Effect on morphology in Candida tropicalis grown as planktonic cells assessed as rounding and clumping at 8 ug/ml after 48 hrs. Format: functional, organism-based. The procedure, abridged:
as §1

Test [15] has as its system Candida tropicalis. Briefly: Antimicrobial activity against Candida tropicalis BR-A14 grown as biofilm assessed as paradoxical growth after 48 hrs by XTT reduction assay. The test is classed as functional, organism-based. The procedure, abridged:
as §2

Test [16] has as its system Candida orthopsilosis. Briefly: Antimicrobial activity against Candida orthopsilosis BR-A32 grown as biofilm assessed as concentration producing paradoxical growth after 48 hrs by XTT reduction assay. The test is classed as functional. The procedure, abridged: as §6
The subject of test [17] is Candida parapsilosis. Briefly: Antimicrobial activity against Candida parapsilosis BR-A25 grown as planktonic cell assessed as concentration producing paradoxical growth after 48 hrs by XTT reduction assay. Format: functional. The procedure, abridged: (§7)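 Planktonic broth microdilution followed CLSI M27-A2, with caspofungin dissolved in water. After 48 h, XTT-menadione was added to each well and plates were incubated 1 h at 35°C in the dark. Cells were pelleted by centrifugation and the supernatant was read at 490 nm. MIC was the lowest concentration giving a 50% drop in metabolic activity versus the drug-free control. PG was ≥20% of drug-free activity above the MIC.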

For test [18], the system named is Candida orthopsilosis. Briefly: Antimicrobial activity against Candida orthopsilosis BR-A38 grown as planktonic cell after 48 hrs by XTT reduction assay. The test is classed as functional. The note with it: Lodderomyces orthopsilosis. A digest of the protocol: as §4
The test system of test [19] is Candida tropicalis. The test can be described thus: Antimicrobial activity against Candida tropicalis BR-A20 grown as planktonic cell assessed as paradoxical growth after 48 hrs by XTT reduction assay. Format: functional, organism-based. The procedure, abridged:
as §7

Test [20] relates to Candida orthopsilosis. Briefly: Antimicrobial activity against Candida orthopsilosis BR-A39 grown as biofilm after 48 hrs by XTT reduction assay. The note with it: Lodderomyces orthopsilosis. Format: functional. A digest of the protocol: as §5
The test system of test [21] is Candida parapsilosis. Briefly: Antimicrobial activity against Candida parapsilosis BR-A31 grown as planktonic cell after 48 hrs by XTT reduction assay. The test is classed as functional. The note with it: Lodderomyces parapsilosis. The procedure, abridged:
as §4

Test [22] relates to Candida metapsilosis. The test can be described thus: Antimicrobial activity against Candida metapsilosis BR-A42 grown as planktonic cell assessed as paradoxical growth after 48 hrs by XTT reduction assay. The test is classed as functional, organism-based. A digest of the protocol:
as §3

In test [23] the test system is Candida parapsilosis. The test can be described thus: Antimicrobial activity against Candida parapsilosis BR-A28 grown as biofilm assessed as concentration producing paradoxical growth after 48 hrs by XTT reduction assay. The test is classed as functional. A digest of the protocol:
as §2

The subject of test [24] is Candida tropicalis. Briefly: Antimicrobial activity against Candida tropicalis BR-A18 grown as planktonic cell assessed as paradoxical growth after 48 hrs by XTT reduction assay. Format: functional, organism-based. A digest of the protocol: as §7

Values after ≈ are worked out from the molar mass of the structure shown. Active and inactive are the calls of the source.

On to `CC[C@H](C)C[C@H](C)CCCCCCCCC(=O)N[C@H]1C[C@@H](O)[C@@H](NCCN)NC(=O)[C@@H]2[C@@H](O)CCN2C(=O)[C@H]([C@H](O)CCN)NC(=O)[C@H]([C@H](O)[C@@H](O)c2ccc(O)cc2)NC(=O)[C@@H]2C[C@@H](O)CN2C(=O)[C@H]([C@@H](C)O)NC1=O` [CASPOFUNGIN], for which the outcome in test [1], in test [3], in test [13], in test [14], in test [15] and in [19] was Active. Further, the result in test [24] was Active. The Activity worked out at 16 µg/mL in test [2]; 16 µg/mL in test [9]; 16 µg/mL in test [10]; 32 µg/mL in [16]; 32 µg/mL in test [17]; 16 µg/mL in test [23]. Moreover, the MIC in [4] stood at 0.5 µg/mL (≈ 0.457 µM); in test [7], 2 µg/mL (≈ 1.83 µM); in test [8] it was 2 µg/mL (≈ 1.83 µM); in test [11], 2 µg/mL (≈ 1.83 µM); in test [18] it was 2 µg/mL (≈ 1.83 µM); in test [20], 2 µg/mL (≈ 1.83 µM). In test [21], this compound came in with an MIC of 2 µg/mL (≈ 1.83 µM). Moreover, the result in [5], in [6], in test [12] and in test [22] was inactive.
